Screening data (PubChem BioAssay)
Lmaj promast: Leishmania major promastigote growth inhibition, primary screen; Leishmania major promastigotes, resazurin fluorescence viability; inhibition, % at 10 µM; 200,000 compounds, 9% hits; in the data active = inhibition above about 50%;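 note: promastigotes grown with compound for 44 hours at 28 °C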
SKKanGAS inh: S. pyogenes SKKanGAS growth inhibitors in kanamycin, primary screen, streptokinase expression inhibitor project, SKKanGAS strain, BacTiter-Glo luminescence; 6 h; inhibition, % at 7.5 µM; 300,000 compounds, 1.3% hits; AID 1662, 2009;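 active = mean replicate score, as percent of positive control median, at least 50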;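 note: strain carries kanamycin resistance gene driven by streptokinase promoter and grows in 40 µg/ml kanamycin; loss of luminescence reflects streptokinase promoter inhibition or plain growth inhibition; 0% = median of DMSO wells and 100% = positive control at its reference dose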
CSC inhib: cancer stem cell viability inhibitors, primary screen, luminescence. cancer stem cell-like cells viability. inhibition, % at 7.5 µM. 300,000 compounds, 1.1% hits. AID 2717, 2010; in the data active = inhibition above about 75%; tested in HMLE shEcad cells
Mdm2 MdmX PPI: inhibitors of human Mdm2-MdmX association, primary screen, cell-based, luminescence, split luciferase, SaOS-2, uHTS; 330,000 compounds, 3% hits; SaOS-2 split-luciferase Mdm2/MdmX complementation; inhibition, % at 8 µM;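 active = inhibition of at least 50% at 8 µM in the primary screen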
Beta apoptosis: inhibitors of cytokine-induced beta cell apoptosis, primary screen, luminescence; INS-1E cytokine-induced death, ATP luminescence, 48 h; percent of positive-control rescue, neutral wells zero; protection from apoptosis, % (no concentration beside the values); 300,000 compounds, 0.8% hits; AID 435005, 2010;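 active = Every replicate reaches about 75%, or at least half do and their mean reaches it too, limit read from the data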;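 note: 0% = cytokine-treated negative control wells and 100% = positive control rescue; higher means more ATP so stronger rescue from cytokine killing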
T cruzi inh: inhibitors of intracellular T. cruzi growth, primary screen, luminescence, NIH3T3 host cells; T. cruzi beta-gal in NIH3T3, 90 h; inhibition, % (test concentration not listed); 300,000 compounds, 1.4% hits;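 active = mean inhibition across valid replicates above about 55%, limit read from the data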;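 note: signal also drops with host cell toxicity which is not excluded here; 0% = plate median of DMSO wells and 100% = zero luminescence signal; higher percent means less beta-gal luminescence so fewer parasites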
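Assay system: NIH/3T3 host cells with β-galactosidase reporter T. cruzi; input: 5,000 host fibroblasts per well; compound: single 50 nL compound addition per well in DMSO; timing: ≥90 h infection period, 3 h prior cell attachment; measured by: GalScreen β-gal luminescence, detergent lysis, 60 min; evaluation: percent inhibition of parasite-derived β-gal signal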
Starred values were filed as active, the others as inactive; ? = inconclusive; / = no result given. Compounds with a hit are over-represented: about 9.4% of the library has one in this group of screens.

SMILES	Lmaj promast	SKKanGAS inh	CSC inhib	Mdm2 MdmX PPI	Beta apoptosis	T cruzi inh
CCN(CC)c1ccccc1	/	/	0.7	-8.9	3.0	/
CN1[C@H]2CC[C@@H]1C(C(=O)N1CCOCC1)=C(O)C2	/	/	2.1	16.4	-6.5	/
Cc1ccsc1C(=O)C1CCCN(Cc2cccc(-n3cccn3)c2)C1 (stereo unspecified)	57.6*	-4.5	1.3	12.5	-3.5	41.1
CN(C)CC1CSCCC1(O)c1ccc(C(F)(F)F)cc1 (stereo unspecified)	19.4	-1.2	1.0	-33.6	-5.4	-22.1
Cc1cc(OC(C)C(=O)NCC(O)c2ccccc2)c2c3c(c(=O)oc2c1)CCCC3 (stereo unspecified)	/	-2.5	-7.0	15.2	4.9	27.0
CCCNS(=O)(=O)c1ccc(OCC(=O)N2CCN(C)CC2)cc1	-6.1	-4.1	-5.7	5.0	-6.8	34.3
COCCO[C@H]1CCC2C3CC=C4C[C@@H](O)CC[C@]4(C)C3CC[C@@]21C (stereo partly specified)	/	/	2.4	16.6	-2.3	/
Cc1cccc(OP(=O)(Oc2ccccc2)OC(c2ccccc2)C(F)(F)F)c1 (stereo unspecified)	18.9	29.5	26.9	18.7	-2.9	4.6
CC(C)NP(=O)(NC(C)C)OP(=O)(NC(C)C)NC(C)C	/	/	-9.2	-15.8	-6.6	/
CC/C(=N\Nc1ccccc1)c1c(O)n(C)c(=O)n(C)c1=O	61.1*	4.7	-7.2	-3.0	5.1	6.0
Cc1cccn2c(=O)c3c(nc12)N1CCC(Cc2ccccc2)CC1C1(C3)C(=O)N(C)C(=O)N(C)C1=O (stereo unspecified)	58.6*	23.5	-15.6	27.4	9.0	34.9
CN1CCN(c2ccc([N+](=O)[O-])c(NCC3CCCO3)c2)CC1 (stereo unspecified)	-1.0	-10.4	-13.6	11.3	-4.3	25.8
CN1CCN(c2ccc([N+](=O)[O-])c(N)c2)CC1	52.0*	-1.3	-9.4	-21.1	1.3	15.1
CC(NCc1ccccc1Cl)C(O)c1ccccc1 (stereo unspecified)	2.5	-6.1	-0.3	-2.2	5.4	-15.9
CCOC(=O)C1=C(N)OC2=C(C(=O)CCC2)C12C(=O)N1c3c(ccc(C)c32)C(C)=CC1(C)C (stereo unspecified)	78.7*	1.8	11.3	0.5	1.4	13.5
CC(C)(C#CCCCCC#CC(C)(C)[N+](C)(C)C)[N+](C)(C)C	/	-3.3	-22.8	12.9	-8.5	-3.1
CCCc1nc2ccc(Br)cc2c(=O)n1-c1ccc([N+](=O)[O-])c(C(F)(F)F)c1	7.0	22.3	126.8*	36.5	98.7*	55.5*
CCN1CCN(Cc2ccc(OC(F)(F)F)cc2)CC1	88.9*	4.3	3.5	1.4	-1.8	40.8
O=C(COc1ccccc1)N1CCN(CC2CC3C=CC2C3)CC1 (stereo unspecified)	90.7*	-11.4	28.0	17.3	-12.0	4.9
O=P1(NCCCl)OCCCN1CCCl (stereo unspecified)	/	/	4.3	-8.1	0.4	/
COc1ccc(/C=C2/C(=O)NC(=S)N(C3CC3)C2=O)cc1CN1C(=O)c2ccccc2C1=O	-7.5	/	-4.9	/	-1.2	/
CC1=C(C(=O)O)N2C(=O)C(NC(=O)Cc3ccccc3)C2SC1 (stereo unspecified)	/	94.5*	-3.3	0.7	-5.2	-4.7
CC/C(=N\Nc1ccccc1)c1c(O)n(-c2ccccc2)c(=O)[nH]c1=O	/	1.0	?	-5.0	2.5	/
Cc1ccc(S(=O)(=O)N(c2cc(Cl)c(O)c(Cl)c2)P(=O)(OC(C)C)OC(C)C)cc1	0.2	-16.2	-9.3	15.4	4.2	-0.9
COC(=O)C1=Nc2ccccc2/C1=C\c1c(O)n(-c2ccc(OC)cc2)c(=O)[nH]c1=O	-2.8	-2.1	-5.6	-11.7	-17.9	-0.9
SMILES	Lmaj promast	SKKanGAS inh	CSC inhib	Mdm2 MdmX PPI	Beta apoptosis	T cruzi inh
COC(=O)C1=C(c2ccc(OC)c(OC)c2)C[C@@H]2CC[C@H]1N2C(=O)NCC1CC1	/	/	-23.1	11.8	0.7	/
CN(Cc1c[nH]c2ccccc12)C1CCCCC1	70.3*	-10.9	-14.1	5.3	102.4*	82.4*
CN1CCN(C(=O)COc2ccc(S(=O)(=O)N(C)Cc3ccccc3)cc2)CC1	9.4	-9.0	3.6	4.3	0.0	60.6*
ON1C2CCCCC2N(O)C1c1ccccc1 (stereo unspecified)	12.5	-12.3	-16.5	12.4	-0.5	-3.6
COC(=O)C1=C(c2cc3ccccc3o2)C[C@@H]2CC[C@H]1N2C(=O)NCCO	/	-1.5	3.4	31.2	-4.8	-0.8
Cc1sc2ncnc(N3CCC(C(=O)Nc4ccc(C#N)c(Cl)c4)CC3)c2c1C	/	57.2*	-6.1	30.9	-1.8	18.6
COC(=O)CNC(=O)c1cn(CCC#N)nc1-c1ccc(F)cc1	-4.7	3.7	15.6	-24.3	-4.0	-16.1
O=C(CN1CC=C(c2ccccc2)CC1)Nc1cc(Cl)ccc1Cl	54.7*	7.1	55.4	-9.8	-2.5	8.7
CCN(CC)c1ccc(/C=C/[N+](=O)[O-])cc1	68.8*	-2.8	68.8	38.5	0.6	-6.3
COc1ccc(CN2CCCC(C(=O)c3ccc(Cl)cc3)C2)c(O)c1 (stereo unspecified)	/	4.7	3.7	-4.7	/	21.0
C[C@]12C[C@@H](O)[C@H](O)CC1=CCC1C2CC[C@@]2(C)C1CC[C@@H]2O (stereo partly specified)	/	/	-17.0	6.3	1.1	/
COC(=O)C1=C(c2c(C)noc2C)C[C@@H]2CC[C@H]1N2C(=O)NCc1ccco1	/	/	-11.6	33.9	-5.2	/
CCCCn1c(O)c(C(CC)=NCc2cc(OC)cc(OC)c2)c(=O)[nH]c1=O	99.6*	-2.3	/	4.5	-3.1	13.2
CCN1CCC(O)(c2ccccc2)C(C(=O)c2ccccc2)C1 (stereo unspecified)	80.3*	-6.0	11.5	5.5	-14.1	0.3
COC(=O)C1=C(c2cccc(OCc3ccccc3)c2)C[C@@H]2CC[C@H]1N2C(=O)NCc1ccccc1C(F)(F)F	/	/	37.7	18.8	19.7	/
CN1C(=O)N(C)C(=O)C2(Cc3cc([N+](=O)[O-])ccc3N(C)C2c2ccccc2)C1=O (stereo unspecified)	4.6	-7.2	7.4	3.7	11.1	11.6
CCOC(=O)C1CCN(/C=C2/C(=O)NC(=S)N(c3ccccc3F)C2=O)CC1	55.3*	-3.7	-6.6	-12.4	4.1	-9.4
COc1ccc([N+](=O)[O-])cc1N=Cc1c(O)n(CCc2ccccc2)c(=O)n(C(C)C)c1=O	27.1	15.9	-3.7	30.7	0.6	4.5
O=C(c1ccc(Cl)cc1)C1CCCN(Cc2cccc3ncccc23)C1 (stereo unspecified)	80.6*	3.7	8.1	27.4	2.1	38.2
CC[C@@]1(O)C(=O)OCc2c1cc1n(c2=O)Cc2cc3ccccc3nc2-1	/	-3.0	60.4	/	102.9*	55.6*
